Test results taken from ChEMBL document CHEMBL3352764, “Rational design of novel CYP2A6 inhibitors” (Bioorg Med Chem, 2014).

Key:
Cytochrome P450 2A6 [1] = target: T1, Cytochrome P450 2A6 (Homo sapiens, UniProt P11509); assay: Inhibition of human CYP2A6 in baculovirus-infected insect cell system using […] as substrate preincubated for 10 mins by fluorescence assay
T1 sequence (P11509 whole entry): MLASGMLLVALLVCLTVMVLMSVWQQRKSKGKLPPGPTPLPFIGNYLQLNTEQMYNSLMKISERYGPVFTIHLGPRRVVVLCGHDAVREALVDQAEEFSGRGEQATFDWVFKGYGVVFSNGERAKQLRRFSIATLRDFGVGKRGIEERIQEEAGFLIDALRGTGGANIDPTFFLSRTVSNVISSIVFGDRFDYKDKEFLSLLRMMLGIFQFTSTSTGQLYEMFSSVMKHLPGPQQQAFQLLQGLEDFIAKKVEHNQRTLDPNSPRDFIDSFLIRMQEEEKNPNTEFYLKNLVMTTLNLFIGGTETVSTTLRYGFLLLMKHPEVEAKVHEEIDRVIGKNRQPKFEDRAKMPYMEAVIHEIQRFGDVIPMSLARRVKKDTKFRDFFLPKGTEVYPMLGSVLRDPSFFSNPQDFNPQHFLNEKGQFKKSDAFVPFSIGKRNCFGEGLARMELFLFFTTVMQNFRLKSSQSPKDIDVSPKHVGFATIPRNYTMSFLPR
In short: (§1)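 Coumarin 7-hydroxylation by baculovirus/insect-cell human CYP2A6. Reaction started with NADPH (final 0.33 mM) and preincubated 10 min at 37 °C. Stopped with 10% TCA, then 1.6 M glycine-NaOH added; 7-hydroxycoumarin fluorescence read at ex 355/em 450 nm. Blanks subtracted; activity as % of control; IC50 by nonlinear fitting.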

Cytochrome P450 2A6 [2] = target: T1, Cytochrome P450 2A6; assay: Inhibition of human CYP2A6 in baculovirus-infected insect cell system using […] as substrate incubated for 30 mins prior to substrate addition measured after 10 mins by fluorescence assay; conditions: for inhibition (INH): human, 10 min
Cytochrome P450 2A6 [3] = target: T1, Cytochrome P450 2A6; assay: Irreversible inhibition of human CYP2A6 in baculovirus-infected insect cell system assessed as nicotine metabolism after 15 mins
In short: (§2)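 Nicotine oxidation by expressed CYP2A6 (with P450 reductase and cytochrome b5): 10 pmol CYP and 10 pmol b5/ml, 1 mM NADPH, 50 µl cytosol, 50 mM Tris–HCl pH 7.4, 37 °C, 15 min. Stopped with 4% v/v Na2CO3; 5-methylcotinine internal standard; nicotine and metabolites quantified by HPLC. Drug concentrations expressed as free base.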

CYP2A6 = target: T2, CYP2A6 (Homo sapiens, UniProt P11509); assay: (§3) Irreversible inhibition of human CYP2A6 in baculovirus-infected insect cell system using […] as substrate incubated for 10 mins by fluorescence assay; conditions: human, probe coumarin (printed: coumarin 7)
T2 sequence (P11509 whole entry): T1 sequence (P11509 whole entry)
In short: (§4)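 Inactivation: five inhibitor concentrations plus vehicle preincubated various times (including 0 min) with 5–20 pmol CYP2A6 and NADPH. Then diluted 10–40 fold into 50 mM Tris–HCl pH 7.4, 5 mM MgCl2, 10 µM coumarin, 0.3 mM NADPH, 10 min at 37 °C. Kobs from ln activity vs time; Kinact and Ki from double-reciprocal regression.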

Cytochrome P450 2A6 [4] = target: T1, Cytochrome P450 2A6; assay: as §3; in short: as §4
Cytochrome P450 2A6 [5] = target: T1, Cytochrome P450 2A6; assay: Inhibition of human CYP2A6 in baculovirus-infected insect cell system using […] as substrate in presence of mouse liver cytosolic fraction by fluorescence assay
Cytochrome P450 2A6 [6] = target: T1, Cytochrome P450 2A6; assay: Competitive inhibition of human CYP2A6 in baculovirus-infected insect cell system assessed as nicotine metabolism after 15 mins; in short: as §2
Cytochrome P450 2A6 [7] = target: T1, Cytochrome P450 2A6; assay: Mixed-type inhibition of human CYP2A6 in baculovirus-infected insect cell system assessed as nicotine metabolism after 15 mins; in short: as §2
Cytochrome P450 2A6 [8] = target: T1, Cytochrome P450 2A6; assay: Reversible inhibition of human CYP2A6 in baculovirus-infected insect cell system using […] as substrate preincubated for 10 mins by fluorescence assay; in short: as §1

SMILES	IC50 (Cytochrome P450 2A6 [1]) [µM]	inhibition (INH) (Cytochrome P450 2A6 [2])	other results
O=C(Cl)c1csc2ccccc12	270		
N#CCc1csc2ccc(Cl)cc12	51	Active	
CCc1ccc(C#N)cc1	7.4		
O=Cc1ccc2sccc2c1	0.9	Active	
N#Cc1ccc2occc2c1	1.6		Ki (Cytochrome P450 2A6 [3]): 0.2 µM; Ki (Cytochrome P450 2A6 [1]): 0.1 µM; IC50 (Cytochrome P450 2A6 [2]): 0.6 µM; kinact at 10 min (CYP2A6): 0.00133 s⁻¹; Ki (Cytochrome P450 2A6 [4]; read-out: Ki): 2.4 µM
NCc1cc2cc(Br)ccc2o1	< 100		
O=Cc1cc2cccnc2s1	8		IC50 (Cytochrome P450 2A6 [2]): 0.4 µM; kinact at 10 min (CYP2A6): 0.00133 s⁻¹; Ki (Cytochrome P450 2A6 [4]; read-out: Ki): 2.4 µM
NC(=S)c1csc2ccncc12	6.6	Active	
O=Cc1cc2ccccc2o1	17		
Cc1csc2ccc(Cl)cc12	88	Active	
O=Cc1ccc2[nH]ccc2c1	0.4	Active	Ki (Cytochrome P450 2A6 [1]): 0.07 µM; inhibition (INH) (Cytochrome P450 2A6 [5]): Not Active; Ki (Cytochrome P450 2A6 [6]): 1.8 µM
NCc1cc2cnccc2s1	1	Active	
NCc1csc2ccc(Br)cc12	0.7	Active	Ki (Cytochrome P450 2A6 [1]): 0.2 µM; Ki (Cytochrome P450 2A6 [7]): 0.8 µM; inhibition (INH) (Cytochrome P450 2A6 [8]): Active
O=Cc1ccc2cc[nH]c2c1	1.5	Active	
O=Cc1csc2ccc(Br)cc12	5		IC50 (Cytochrome P450 2A6 [2]): 0.5 µM; Ki (Cytochrome P450 2A6 [4]; read-out: Ki(app)): 1.5 µM
O=Cc1c[nH]c2ccccc12 [3-FORMYLINDOLE]	79	Active	Ki (Cytochrome P450 2A6 [1]): 11 µM
O=CCc1coc2ccccc12	< 100		
N#Cc1csc2ccc(Cl)cc12	41	Active	
O=Cc1ccc2occc2c1	0.4		Ki (Cytochrome P450 2A6 [1]): 0.07 µM; IC50 (Cytochrome P450 2A6 [2]): 0.05 µM; inhibition (INH) (Cytochrome P450 2A6 [5]): Not Active; Ki (Cytochrome P450 2A6 [6]): 5.5 µM; kinact at 10 min (CYP2A6): 0.00133 s⁻¹; Ki (Cytochrome P450 2A6 [4]; read-out: Ki): 2.4 µM
Cc1ccc(C#N)cc1	8.1		
O=Cc1c[nH]c2cccc(Br)c12	12	Active	Ki (Cytochrome P450 2A6 [1]): 8.6 µM
CNCc1cc2cccnc2s1	2.2	Active	Ki (Cytochrome P450 2A6 [1]): 0.8 µM
Brc1cc2ccccc2o1	140		

SMILES	IC50 (Cytochrome P450 2A6 [1]) [µM]	inhibition (INH) (Cytochrome P450 2A6 [2])	other results
CNCc1cc2cnccc2s1	1.5	Active	
O=Cc1cc2ccncc2s1	0.4	Active	Ki (Cytochrome P450 2A6 [1]): 0.06 µM; inhibition (INH) (Cytochrome P450 2A6 [5]): Not Active; Ki (Cytochrome P450 2A6 [6]): 4.2 µM
OCc1cc2cc(Br)ccc2o1	< 100		
Cn1ccc2ccc(C=O)cc21	8.4	Active	
Cc1cc2cc(N)ccc2[nH]1	34	Active	
O=Cc1cccc2ccsc12	11	Active	
OCc1cc2ccccc2s1	18	Active	
NCc1cc2ccccc2s1		Active	Ki (Cytochrome P450 2A6 [1]): 0.01 µM
Brc1ccc2[nH]ccc2c1	7.4	Active	
O=Cc1cc2ccccc2[nH]1	11		IC50 (Cytochrome P450 2A6 [2]): 1.8 µM; kinact at 10 min (CYP2A6): 0.00133 s⁻¹; Ki (Cytochrome P450 2A6 [4]; read-out: Ki): 2.4 µM
Cc1ccc2sc(C=O)cc2c1	3.4	Active	
NCc1cc2ccncc2s1	5.2	Active	
OCc1csc2ccccc12	37	Active	
CN(C)Cc1cc2cnccc2s1	1.4	Active	Ki (Cytochrome P450 2A6 [1]): 0.6 µM; Ki (Cytochrome P450 2A6 [6]): 0.5 µM; inhibition (INH) (Cytochrome P450 2A6 [8]): Active
N#Cc1cc2ccccc2o1	52		
Cn1ccc2cc(C=O)ccc21	0.68	Active	
NCc1csc2ccc(Cl)cc12	0.4	Active	Ki (Cytochrome P450 2A6 [1]): 0.09 µM; Ki (Cytochrome P450 2A6 [7]): 6 µM
O=Cc1cc2cc(Br)ccc2o1	72		
O=Cc1cc2ccccc2s1	3.2		IC50 (Cytochrome P450 2A6 [2]): 0.8 µM; Ki (Cytochrome P450 2A6 [4]; read-out: Ki(app)): 0.13 µM
O=Cc1c[nH]c2cc(Br)ccc12	57	Active	Ki (Cytochrome P450 2A6 [1]): 3.3 µM
O=Cc1cc2cnccc2s1	0.3	Active	Ki (Cytochrome P450 2A6 [1]): 0.07 µM; inhibition (INH) (Cytochrome P450 2A6 [5]): Not Active; Ki (Cytochrome P450 2A6 [6]): 1.1 µM; inhibition (INH) (Cytochrome P450 2A6 [8]): Active
CNCc1cc2ccccc2s1	0.5	Active	
